In ChEMBL document CHEMBL1137390, “Structure-based design of potent small-molecule inhibitors of anti-apoptotic Bcl-2 proteins” (J Med Chem, 2006):

Experiments:
[1] = molecular target: T1, Apoptosis regulator Bcl-2 (Homo sapiens, UniProt P10415); assay: Binding affinity to human Bcl2 by ELISA
[2] = molecular target: T1, Apoptosis regulator Bcl-2; assay: Displacement of FAM-Bid from human Bcl2 by FP assay
How it was run: (§1)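 Competitive fluorescence-polarization binding assay against the recombinant anti-apoptotic protein. Values are reported as Ki ± SD from three to seven independent experiments per compound.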

[3] = test system: PC-3; assay: Induction of apoptosis in human PC3 cell at 20 uM by TUNEL assay; type: functional
How it was run: (§2)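 PC-3 prostate cancer cells were exposed to compound for 4 days, with an untreated control included. Apoptosis was scored by TUNEL using flow cytometry: the BrdU-FITC-positive fraction (M1 marker) is given as the percentage of apoptotic cells.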

[4] = test system: PC-3; assay: Induction of apoptosis in human PC3 cell at 5 uM by TUNEL assay; type: functional; how it was run: as §2
[5] = test system: PC-3; assay: Induction of apoptosis in human PC3 cell at 1.25 uM by TUNEL assay; type: functional; how it was run: as §2
[6] = molecular target: Induced myeloid leukemia cell differentiation protein Mcl-1 (Homo sapiens, UniProt Q07820); assay: Displacement of FAM-Bid from human Mcl1 by FP assay
Sequence of Induced myeloid leukemia cell differentiation protein Mcl-1 (Q07820 whole entry): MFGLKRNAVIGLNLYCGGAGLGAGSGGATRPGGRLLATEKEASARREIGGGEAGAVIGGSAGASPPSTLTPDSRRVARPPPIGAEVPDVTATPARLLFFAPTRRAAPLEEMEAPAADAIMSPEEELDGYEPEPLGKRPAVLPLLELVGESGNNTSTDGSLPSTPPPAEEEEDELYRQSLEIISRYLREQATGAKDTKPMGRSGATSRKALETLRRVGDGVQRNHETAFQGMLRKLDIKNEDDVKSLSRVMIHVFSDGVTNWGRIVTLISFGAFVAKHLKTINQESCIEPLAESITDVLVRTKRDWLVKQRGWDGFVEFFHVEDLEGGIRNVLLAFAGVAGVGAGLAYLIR

[7] = molecular target: Bcl-2-like protein 1 (Homo sapiens, UniProt Q07817); assay: Displacement of FAM-Bak from human Bcl-xL by FP assay; how it was run: as §1
Sequence of Bcl-2-like protein 1 (Q07817 whole entry): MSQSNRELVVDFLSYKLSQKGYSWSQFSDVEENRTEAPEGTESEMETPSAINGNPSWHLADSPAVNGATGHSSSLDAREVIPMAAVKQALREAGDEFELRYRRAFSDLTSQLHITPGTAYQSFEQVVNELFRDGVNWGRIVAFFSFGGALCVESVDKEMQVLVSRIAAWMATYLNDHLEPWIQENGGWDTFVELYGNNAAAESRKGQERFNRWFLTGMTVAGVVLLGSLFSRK

T1 sequence (P10415 whole entry): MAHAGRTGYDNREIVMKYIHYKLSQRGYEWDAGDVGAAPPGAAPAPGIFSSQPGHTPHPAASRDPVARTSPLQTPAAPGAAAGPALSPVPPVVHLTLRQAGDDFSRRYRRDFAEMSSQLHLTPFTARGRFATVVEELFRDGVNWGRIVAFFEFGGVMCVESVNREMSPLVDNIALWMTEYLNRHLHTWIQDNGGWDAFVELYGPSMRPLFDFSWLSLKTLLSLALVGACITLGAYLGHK

Compound: CC(C)c1cc(C(=O)Nc2ccccc2)c(O)c(O)c1O
- IC50 [1]: 53100 nM
- Ki [2]: 24100 nM

Compound: O=C(Nc1ccccc1)c1cc(Cc2ccccc2)c(O)c(O)c1O
- IC50 [1]: 7200 nM
- Ki [2]: 8300 nM

Compound: COc1c(Cc2ccccc2C(C)C)cc(C(=O)Nc2ccc(S(=O)(=O)c3ccccc3C(C)(C)C)cc2)c(OC)c1OC
- Activity [3]: 1.2%
- Ki [2]: 25000 nM

Compound: O=C(Nc1ccc(S(=O)(=O)c2ccccc2)cc1)c1cc(Cc2ccccc2)c(O)c(O)c1O
- IC50 [1]: 1600 nM
- Ki [2]: 930 nM

Compound: CC(C)c1ccccc1Cc1cc(C(=O)Nc2ccc(S(=O)(=O)c3ccccc3C(C)(C)C)cc2)c(O)c(O)c1O
- Activity [4]: 89.5%
- Activity [5]: 11.2%
- IC50 [6]: 1030 nM
- Ki [6]: 260 nM
- IC50 [1]: 700 nM
- Ki [2]: 290 nM
- IC50 [7]: 6580 nM
- Ki [7]: 1110 nM

Compound: CC[C@H](C)[C@H](NC(=O)[C@H](CC(N)=O)NC(=O)[C@H](CCCN=C(N)N)NC(=O)[C@@H](NC(=O)[C@@H](NC(=O)[C@H](CC(=O)O)NC(=O)[C@H](CCC(=O)O)NC(=O)[C@@H](N)CCC(N)=O)[C@@H](C)CC)[C@@H](C)CC)C(=O)N[C@@H](C)C(=O)N[C@@H](CCCN=C(N)N)C(=O)N[C@@H](Cc1c[nH]cn1)C(=O)N[C@@H](CC(C)C)C(=O)N[C@@H](C)C(=O)N[C@@H](CCC(N)=O)C(=O)N[C@H](C(=O)NCC(=O)N[C@@H](CC(=O)O)C(=O)N[C@@H](CO)C(=O)N[C@@H](CCSC)C(=O)N[C@@H](CC(=O)O)C(=O)N[C@@H](CCCN=C(N)N)C(=O)O)C(C)C
- IC50 [6]: 52 nM
- Ki [6]: 12 nM

Compound: Cc1cc2c(C(C)C)c(O)c(O)c(C=O)c2c(O)c1-c1c(C)cc2c(C(C)C)c(O)c(O)c(C=O)c2c1O [GOSSYPOL]
- Ki [6]: 180 nM
- Ki [7]: 480 nM
